According to ChEMBL document CHEMBL2163187, “Neomaclafungins A-I: oligomycin-class macrolides from a marine-derived actinomycete” (2012):
Values after ≈ are worked out from the molar mass of the structure shown.

System: Trichophyton mentagrophytes
Test: Antifungal activity against Trichophyton mentagrophytes ATCC 9533
Format: functional
How it was run: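 Microbial assay against Trichophyton mentagrophytes ATCC 9533. Compounds were tested at concentrations from 10 μg/mL to 10 ng/mL.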

MIC [µg/mL]	SMILES
3 (≈ 3.85 µM)	CCCC[C@H]1[C@@H]2C[C@@]3(CC[C@H](C)[C@H](C[C@@H](C)O)O3)O[C@H]1CC[C@@H](CC)/C=C/C=C/CC[C@@H](O)[C@@H](C)[C@@H](O)C[C@@H](OC)C[C@@H](O)[C@H](C)[C@H](O)[C@@H](C)/C=C/C(=O)O2
1 (≈ 1.33 µM)	CC[C@H]1/C=C/C=C/CC[C@@H](O)[C@@H](C)[C@@H](O)C[C@@H](OC)C[C@@H](O)[C@H](C)[C@H](O)[C@@H](C)/C=C/C(=O)O[C@H]2C[C@@]3(CC[C@H](C)[C@H](C[C@@H](C)O)O3)O[C@@H](CC1)[C@H]2CC
3 (≈ 3.77 µM)	CC[C@H]1/C=C/C=C/CC[C@@H](O)[C@@H](C)[C@@H](O)C[C@@H](OC)C[C@@H](O)[C@H](C)[C@H](O)[C@@H](C)/C=C/C(=O)O[C@H]2C[C@@]3(CC[C@H](C)[C@H](C[C@@H](C)O)O3)O[C@@H](CC1)[C@H]2CCC(C)O (stereo not given in full)
3 (≈ 3.92 µM)	CCC[C@H]1[C@@H]2C[C@@]3(CC[C@H](C)[C@H](C[C@@H](C)O)O3)O[C@H]1CC[C@@H](CC)/C=C/C=C/CC[C@@H](O)[C@@H](C)[C@@H](O)C[C@@H](OC)C[C@@H](O)[C@H](C)[C@H](O)[C@@H](C)/C=C/C(=O)O2
1 (≈ 1.26 µM)	CC[C@@H](O)C[C@@H]1O[C@@]2(CC[C@@H]1C)C[C@@H]1OC(=O)/C=C/[C@H](C)[C@@H](O)[C@@H](C)[C@H](O)C[C@H](OC)C[C@H](O)[C@H](C)[C@H](O)CC/C=C/C=C/[C@H](CC)CC[C@H](O2)[C@H]1CCCO
1 (≈ 1.24 µM)	CC[C@@H](O)C[C@@H]1O[C@@]2(CC[C@@H]1C)C[C@@H]1OC(=O)/C=C/[C@H](C)[C@@H](O)[C@@H](C)[C@H](O)C[C@H](OC)C[C@H](O)[C@H](C)[C@H](O)CC/C=C/C=C/[C@H](CC)CC[C@H](O2)[C@H]1CCC(C)O (stereo not given in full)
3 (≈ 3.78 µM)	CCCCC[C@H]1[C@@H]2C[C@@]3(CC[C@H](C)[C@H](C[C@@H](C)O)O3)O[C@H]1CC[C@@H](CC)/C=C/C=C/CC[C@@H](O)[C@@H](C)[C@@H](O)C[C@@H](OC)C[C@@H](O)[C@H](C)[C@H](O)[C@@H](C)/C=C/C(=O)O2
3 (≈ 3.85 µM)	CCC[C@H]1[C@@H]2C[C@@]3(CC[C@H](C)[C@H](C[C@H](O)CC)O3)O[C@H]1CC[C@@H](CC)/C=C/C=C/CC[C@@H](O)[C@@H](C)[C@@H](O)C[C@@H](OC)C[C@@H](O)[C@H](C)[C@H](O)[C@@H](C)/C=C/C(=O)O2
3 (≈ 3.84 µM)	CC[C@H]1/C=C/C=C/CC[C@@H](O)[C@@H](C)[C@@H](O)C[C@@H](OC)C[C@@H](O)[C@H](C)[C@H](O)[C@@H](C)/C=C/C(=O)O[C@H]2C[C@@]3(CC[C@H](C)[C@H](C[C@@H](C)O)O3)O[C@@H](CC1)[C@H]2CCCO [NEOMACLAFUNGIN A]

SMILES	MIC [µg/mL]
CC[C@@H]1/C=C/C=C/C[C@H](C)[C@H](O)[C@](C)(O)C(=O)[C@H](C)[C@@H](O)[C@H](C)C(=O)[C@H](C)[C@@H](O)[C@H](C)/C=C/C(=O)O[C@H]2[C@@H](C)[C@@H](CC1)O[C@@]1(CC[C@@H](C)[C@@H](C[C@H](C)O)O1)[C@@H]2C [OLIGOMYCIN A]	10 (≈ 12.6 µM)
